# In ChEMBL document CHEMBL4622996, “Discovery of Vixotrigine: A Novel Use-Dependent Sodium Channel Blocker for the Treatment of Trigeminal Neuralgia” (ACS Med Chem Lett, 2020):
# Active and inactive are the calls of the source. The rule behind the calls is not given here.
# Tests used:
# [1] = Free plasma concentration in rat model of chronic constriction injury-induced neuropathic pain at 5 mg/kg, po BID administered 22 days post surgery and measured on day 8 at 0.5 hrs post-dose; assay type: ADME, organism-based; conditions: in vivo
# In short: (§1)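 Chronic constriction injury neuropathic pain model in rat; oral dosing at 0.5 or 5 mg/kg BID starting day 22; mechanical allodynia read after 6 and 8 days of dosing; gabapentin 30 mg/kg po BID as positive control. Free plasma levels sampled on day 8, 0.5 h postdose.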
# [2] = Ratio of drug level in brain to blood in rat; assay type: ADME, tissue-based; conditions: read-out: Kbb
# [3] = target: Sodium channel protein type 3 subunit alpha (Homo sapiens, UniProt Q9NY46); assay: Inhibition of Nav1.3 (unknown origin) expressed in HEK293 cells assessed as 15% inhibition of sodium current incubated for 3 to 3.5 mins by electrophysiology assay; assay type: cell-based
# Sodium channel protein type 3 subunit alpha, sequence (Q9NY46 whole entry, looked up): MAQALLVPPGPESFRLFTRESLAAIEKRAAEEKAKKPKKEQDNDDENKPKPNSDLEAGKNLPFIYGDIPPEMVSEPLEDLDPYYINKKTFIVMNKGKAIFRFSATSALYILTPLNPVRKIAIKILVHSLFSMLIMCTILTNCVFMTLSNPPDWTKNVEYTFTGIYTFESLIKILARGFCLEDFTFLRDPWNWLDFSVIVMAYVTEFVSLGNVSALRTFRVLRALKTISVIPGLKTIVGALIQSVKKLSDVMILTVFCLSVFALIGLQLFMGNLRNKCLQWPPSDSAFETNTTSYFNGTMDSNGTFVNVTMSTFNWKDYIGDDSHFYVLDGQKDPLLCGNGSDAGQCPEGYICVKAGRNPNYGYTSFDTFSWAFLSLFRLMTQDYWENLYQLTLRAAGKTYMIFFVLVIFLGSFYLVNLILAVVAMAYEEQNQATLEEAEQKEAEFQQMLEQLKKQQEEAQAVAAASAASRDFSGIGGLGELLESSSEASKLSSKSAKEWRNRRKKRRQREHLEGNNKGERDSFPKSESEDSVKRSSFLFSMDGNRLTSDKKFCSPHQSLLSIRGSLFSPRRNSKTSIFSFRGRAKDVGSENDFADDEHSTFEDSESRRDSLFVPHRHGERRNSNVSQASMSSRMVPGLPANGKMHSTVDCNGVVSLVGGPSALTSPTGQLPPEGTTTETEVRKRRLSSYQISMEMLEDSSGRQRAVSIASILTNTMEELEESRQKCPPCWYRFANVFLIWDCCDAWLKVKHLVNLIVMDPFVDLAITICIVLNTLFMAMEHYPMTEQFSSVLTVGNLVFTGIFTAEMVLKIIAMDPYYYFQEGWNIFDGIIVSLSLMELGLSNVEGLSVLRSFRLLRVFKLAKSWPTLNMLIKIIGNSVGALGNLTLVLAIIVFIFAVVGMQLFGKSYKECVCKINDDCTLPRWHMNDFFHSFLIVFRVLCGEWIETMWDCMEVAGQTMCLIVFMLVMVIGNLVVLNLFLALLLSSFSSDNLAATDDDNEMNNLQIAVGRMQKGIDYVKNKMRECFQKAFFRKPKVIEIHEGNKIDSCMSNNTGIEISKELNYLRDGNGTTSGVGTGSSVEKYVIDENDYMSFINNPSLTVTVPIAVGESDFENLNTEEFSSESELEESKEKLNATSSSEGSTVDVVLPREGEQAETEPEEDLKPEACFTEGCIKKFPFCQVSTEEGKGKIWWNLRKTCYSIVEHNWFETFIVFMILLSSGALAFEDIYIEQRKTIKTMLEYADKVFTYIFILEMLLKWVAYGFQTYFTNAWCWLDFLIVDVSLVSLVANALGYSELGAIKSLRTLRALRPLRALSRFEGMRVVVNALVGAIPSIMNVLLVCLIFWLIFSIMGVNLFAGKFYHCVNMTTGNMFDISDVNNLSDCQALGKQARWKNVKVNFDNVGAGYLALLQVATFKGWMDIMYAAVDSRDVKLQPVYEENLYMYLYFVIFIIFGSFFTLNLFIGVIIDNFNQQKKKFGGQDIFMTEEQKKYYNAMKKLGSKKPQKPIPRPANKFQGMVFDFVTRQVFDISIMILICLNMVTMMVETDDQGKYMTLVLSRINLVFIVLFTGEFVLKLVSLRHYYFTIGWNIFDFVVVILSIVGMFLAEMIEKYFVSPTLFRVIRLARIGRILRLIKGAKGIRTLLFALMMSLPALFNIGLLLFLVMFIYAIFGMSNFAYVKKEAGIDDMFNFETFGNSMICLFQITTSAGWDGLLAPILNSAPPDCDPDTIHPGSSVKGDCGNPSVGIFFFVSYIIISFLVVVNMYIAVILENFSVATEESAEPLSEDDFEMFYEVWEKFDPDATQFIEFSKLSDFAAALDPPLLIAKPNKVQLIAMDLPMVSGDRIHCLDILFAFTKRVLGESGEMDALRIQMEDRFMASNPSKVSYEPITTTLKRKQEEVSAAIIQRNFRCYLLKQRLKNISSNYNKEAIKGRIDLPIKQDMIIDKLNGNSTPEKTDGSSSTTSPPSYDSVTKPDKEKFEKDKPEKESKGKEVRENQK
# In short: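 HEK293 cells stably expressing NaV1.3, grown in DMEM-F12 with 10% FBS at 37 °C, dissociated at 50–70% confluency; IonWorksHT planar patch clamp at 21–23 °C, amphotericin perforated access; intracellular K-gluconate 100, KCl 40, MgCl2 3.2, EGTA 3, HEPES 5 mM, pH 7.3.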
# [4] = tested on: Rattus norvegicus; assay: Antinociceptive activity in rat model of chronic constriction injury-induced neuropathic pain assessed as inhibition of mechanical allodynia at 0.5 to 5 mg/kg, po BID administered 22 days post surgery and measured after 6 to 8 days; assay type: functional, organism-based; in short: as §1
# [5] = Cmax in dog at 3 mg/kg, po; assay type: ADME, organism-based, Canis lupus familiaris; parameters: dose 3 mg/kg, route oral; conditions: in vivo
# [6] = target: Cytochrome P450 2D6 (Homo sapiens, UniProt P10635); assay: Inhibition of CYP2D6 (unknown origin); assay type: ADME
# Cytochrome P450 2D6, sequence (P10635 whole entry): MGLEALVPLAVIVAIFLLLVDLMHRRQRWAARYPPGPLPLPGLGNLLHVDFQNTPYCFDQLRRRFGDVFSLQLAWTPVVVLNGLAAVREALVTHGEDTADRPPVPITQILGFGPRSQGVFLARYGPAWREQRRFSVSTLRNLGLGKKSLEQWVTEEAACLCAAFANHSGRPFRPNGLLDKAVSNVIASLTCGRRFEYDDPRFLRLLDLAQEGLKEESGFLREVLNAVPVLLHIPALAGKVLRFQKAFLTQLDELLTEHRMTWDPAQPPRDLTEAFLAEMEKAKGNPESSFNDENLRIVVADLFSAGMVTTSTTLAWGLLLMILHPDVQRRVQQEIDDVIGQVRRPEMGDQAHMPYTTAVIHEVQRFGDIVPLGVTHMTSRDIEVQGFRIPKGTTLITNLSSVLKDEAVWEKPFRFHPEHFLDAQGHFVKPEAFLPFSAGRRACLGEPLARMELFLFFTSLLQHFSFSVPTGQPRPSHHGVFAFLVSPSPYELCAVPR
# [7] = Apparent permeability in dog MDCK cells at pH 7.4; assay type: ADME, cell-based, Canis lupus familiaris
# In short: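 MDCK cell monolayer permeability measured at pH 7.4, reported as apparent permeability in nm/s.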
# [8] = Total blood clearance in monkey blood at 0.5 mg/kg, iv; assay type: ADME, organism-based, Macaca mulatta; conditions: rhesus monkey
compound,measurement,setting,value
Cl.NC(=O)[C@@H]1CC[C@H](c2ccc(OCc3ccccc3F)cc2)N1 [RAXATRIGINE HYDROCHLORIDE],Cp(f),[1],23.4 ng/mL
same,Kp,[2],6.8
same,log(activity),[3],-5.5
same,Activity,[4],Active
same,Cmax,[5],705 ng/mL
same,IC50,[6],> 100 µM
same,Papp,[7],38.6 ×10⁻⁶ cm/s
same,clearance,[8],5 mL/min/kg
